This is an account of results in ChEMBL document CHEMBL1158179, “Facile synthesis of dithiatetraaza-macrocycles of potential anti-inflammatory activity” (Eur J Med Chem, 2008).

In data set [1] the test system is Rattus norvegicus. Description: Antiinflammatory activity against carrageenan-induced paw edema in Wister albino rat at 50 mg/kg, ip administered 1 hr before inflammation induction assessed after 4 hrs. In kind it is functional. Particulars: route intraperitoneal. Summed up: (§1)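 Wistar albino rats of either sex (pregnant females excluded), 160–190 g, 6 per group, kept at 22 °C on a 12 h light/dark cycle. Agent in DMSO given i.p. 1 h before 0.1 ml of 1% carrageenan in saline was injected subcutaneously into the right hind paw. Controls got DMSO. Oedema was paw volume by plethysmometer minus initial volume. Values are % inhibition = (Vc−Vt)/Vc×100; means ± SE, one-way ANOVA with LSD, p<0.05.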
In general terms: Carrageenan injected into the paw causes an acute inflammation.

Data set [2] has as its system Rattus norvegicus. Briefly: Antiinflammatory activity against carrageenan-induced paw edema in Wister albino rat at 50 mg/kg, ip administered 1 hr before inflammation induction assessed after 4 hrs relative to indomethacin. The format is functional. Particulars: route intraperitoneal. Summed up: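 Same rat carrageenan paw oedema protocol: i.p. dosing in DMSO 1 h before carrageenan, with paw volume read by plethysmometer at 4 h. Potency is the % oedema inhibition of the test group divided by that of the indomethacin (10 mg/kg i.p.) group.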

Data set [3] has as its system Rattus norvegicus. Briefly: Antiinflammatory activity against carrageenan-induced paw edema in Wister albino rat at 10 mg/kg, ip administered 1 hr before inflammation induction assessed after 1 hr. The format is functional. Particulars: route intraperitoneal. Summed up: as §1
Data set [4] relates to Rattus norvegicus. Briefly: Antiinflammatory activity against carrageenan-induced paw edema in Wister albino rat at 10 mg/kg, ip administered 1 hr before inflammation induction assessed after 4 hrs. The format is functional. To be noted: route intraperitoneal. Summed up:
as §1

Data set [5] relates to Rattus norvegicus. Description: Antiinflammatory activity against carrageenan-induced paw edema in Wister albino rat at 10 mg/kg, ip administered 1 hr before inflammation induction assessed after 3 hrs. The format is functional. Particulars: route intraperitoneal. Summed up: as §1
The subject of data set [6] is Rattus norvegicus. Description: Antiinflammatory activity against carrageenan-induced paw edema in Wister albino rat at 10 mg/kg, ip administered 1 hr before inflammation induction assessed after 2 hrs. The format is functional. Particulars: route intraperitoneal. The essentials: as §1
The subject of data set [7] is Mus musculus. Description: Toxicity in albino mouse at 750 mg/kg, ip assessed as mortality after 24 hrs by LD50 standard method. In kind it is organism-based. Set-up: dose 750 mg/kg, route intraperitoneal. To be noted: in vivo. The essentials: (§2)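 Albino mice, 20-25 g, 9 groups of 6; test agents dissolved in DMSO and given intraperitoneally at 500, 750 and 1000 mg/kg body weight; controls received DMSO only. Toxic symptoms, mortality and postmortem findings recorded 24 h after administration; LD50 computed by formula from largest dose killing all animals, mean dead between successive groups, dose factor and group size.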

Data set [8] has as its system Rattus norvegicus. Description: Antiinflammatory activity against carrageenan-induced paw edema in Wister albino rat at 50 mg/kg, ip administered 1 hr before inflammation induction assessed after 3 hrs. In kind it is functional. Particulars: route intraperitoneal. The essentials: as §1
Data set [9] relates to Mus musculus. Description: Toxicity in albino mouse at 1000 mg/kg, ip assessed as mortality after 24 hrs by LD50 standard method. Set-up: dose 1000 mg/kg, route intraperitoneal. Particulars: in vivo. The format is organism-based. The essentials:
as §2

Data set [10] deals with Rattus norvegicus. Briefly: Antiinflammatory activity against carrageenan-induced paw edema in Wister albino rat at 50 mg/kg, ip administered 1 hr before inflammation induction assessed after 1 hr. In kind it is functional. Particulars: route intraperitoneal. Summed up: as §1
Data set [11] relates to Mus musculus. Description: Toxicity in albino mouse at 500 mg/kg, ip assessed as mortality after 24 hrs by LD50 standard method. On the set-up: dose 500 mg/kg, route intraperitoneal. Particulars: in vivo. The format is organism-based. Summed up:
as §2

The test system of data set [12] is Rattus norvegicus. Description: Antiinflammatory activity against carrageenan-induced paw edema in Wister albino rat at 50 mg/kg, ip administered 1 hr before inflammation induction assessed after 2 hrs. To be noted: route intraperitoneal. In kind it is functional. The essentials:
as §1

As usually defined, the inhibition in vivo is the change of the read-out against control, counted positive when it falls. In data set [1], `CCNC(=O)Nc1ccccc1SCCCSc1ccccc1NC(=O)NCC` had an inhibition in vivo at 50 mg/kg of 42.1%. Besides, the Ratio in data set [2] is given as 0.73.

`O=C(Nc1ccccc1)Nc1ccccc1SCCSc1ccccc1NC(=O)Nc1ccccc1` showed an inhibition in vivo at 50 mg/kg in data set [1] of 32.8%. Moreover, the Ratio in data set [2] came to 0.57.

Compound `O=C(Nc1ccccc1)Nc1ccccc1SCCCSc1ccccc1NC(=O)Nc1ccccc1` had an inhibition in vivo at 50 mg/kg in data set [1] of 29.6%. For the same compound, the Ratio in data set [2] was determined as 0.51.

The compound `S=C(Nc1ccccc1)Nc1ccccc1SCCCSc1ccccc1NC(=S)Nc1ccccc1` yielded an inhibition in vivo at 50 mg/kg in data set [1] of 38%. Besides, the Ratio in data set [2] was 0.66.

In [1], `O=C1Nc2ccc(cc2)NC(=O)Nc2ccccc2SCCSc2ccccc2N1` displayed an inhibition in vivo at 50 mg/kg of 34.9%. In addition, in data set [2], the Ratio is reported as 0.61.

For the compound `O=C(Nc1ccc(Cl)c(Cl)c1)Nc1ccccc1SCCSc1ccccc1NC(=O)Nc1ccc(Cl)c(Cl)c1`, the inhibition in vivo at 50 mg/kg in data set [1] worked out at 7.1%. The Ratio in [2] was determined as 0.12.

On to `COc1ccc2c(c1)c(CC(=O)O)c(C)n2C(=O)c1ccc(Cl)cc1` [INDOMETHACIN], for which the inhibition in vivo at 10 mg/kg in data set [3] stood at 50.5%; in data set [4], 57.6%; in [5], 50.1%; in data set [6] it was 48.2%.

On to `O=C1Nc2ccc(cc2)NC(=O)Nc2ccccc2SCCCSc2ccccc2N1`, for which the Activity result in data set [7], in data set [9] and in data set [11] was “Non-toxic” in each case. The inhibition in vivo at 50 mg/kg in [8] is 46.6%; in data set [10], 45.4%; in data set [1], 48.9%; in data set [12] it was 44%. In data set [2], the Ratio was 0.85.

`CCNC(=O)Nc1ccccc1SCCSc1ccccc1NC(=O)NCC`: testing at 50 mg/kg in [1] gave an inhibition in vivo of 33.1%. For the same compound, in data set [2], the Ratio was found to be 0.57.

As for `COc1ccc(NC(=O)Nc2ccccc2SCCSc2ccccc2NC(=O)Nc2ccc(OC)cc2)cc1`, the Activity entry in data set [7], in [9] and in [11] was “Non-toxic” throughout. Besides, the inhibition in vivo at 50 mg/kg in data set [8] was determined as 39.2%; in data set [10] it was 35.2%; in [1], 51.9%; in data set [12], 38.4%. Moreover, the Ratio in data set [2] was found to be 0.9.

`O=C(Nc1ccc(Cl)c(Cl)c1)Nc1ccccc1SCCCSc1ccccc1NC(=O)Nc1ccc(Cl)c(Cl)c1` registered an inhibition in vivo at 50 mg/kg in data set [1] of 28.3%. In addition, the Ratio in data set [2] is 0.49.

In [1], `COc1ccc(NC(=O)Nc2ccccc2SCCCSc2ccccc2NC(=O)Nc2ccc(OC)cc2)cc1` displayed an inhibition in vivo at 50 mg/kg of 35%. Moreover, in data set [2], the Ratio was 0.61.

The compound `S=C(Nc1ccccc1)Nc1ccccc1SCCSc1ccccc1NC(=S)Nc1ccccc1` yielded an inhibition in vivo at 50 mg/kg in data set [1] of 43.3%. Also, the Ratio in [2] is 0.75.
